TRPC4 potent: positive allosteric modulators of TRPC4, primary screen, cell-based, mouse TRPC4beta, HEK293 mu-opioid, Fluo-4 calcium. AID 2227, 2009. DAMGO EC20, Fluo-4 Ca2+ flux; hits give high values. actives 0.42% (n = 310,000). B-score at 10 µM;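 active = B-score of calcium response area above 5 SD of library B-scores, with initial fluorescence ratio within 5 SD of library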;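 also: B-score of integrated fluorescence ratio over time as area under calcium response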
TRPC6 activator: mouse TRPC6 channel activators, primary screen, cell-based, HEK293, membrane potential dye. actives 0.13% (n = 310,000). HEK293-TRPC6 membrane potential dye fluorescence; hits give high values. Short transient receptor potential channel 6 (Mus musculus), Q61143. B-score at 10 µM;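 active = B-score of the integrated fluorescence ratio above library mean plus 3 SD, and starting fluorescence ratio within library mean plus 5 SD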;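 also: higher score means more depolarization so channel activation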
TRPC4 act: activators of mouse TRPC4 channel, primary screen, Fluo4 calcium, HEK293 TRPC4beta/mu-opioid cells; Short transient receptor potential channel 4 (Mus musculus), Q9QUQ5; Fluo4 calcium fluorescence; hits give high values; B-score at 10 µM; actives 0.49% (n = 310,000);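 active = B-score above 5 SD of library B-scores, and initial fluorescence ratio not above library mean plus 5 SD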;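 also: positive B-score marks a calcium rise read as TRPC4 activation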
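system = HEK293 cells stably co-expressing mouse TRPC4beta and mu-opioid receptor | schedule = Fluo4 dye loading 45 min at room temperature, 110 s recording | measure = B-scored integrated calcium fluorescence ratio | signal = Fluo4 calcium-sensitive dye fluorescence, kinetic, 1 Hz baseline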
TRPC4 inh: inhibitors of mouse TRPC4 channel, primary screen, Fluo4 calcium, HEK293 TRPC4beta/mu-opioid cells. Short transient receptor potential channel 4 (Mus musculus), Q9QUQ5. DAMGO-evoked Fluo4 calcium flux; hits give low values. B-score at 10 µM. actives 0.39% (n = 300,000). AID 2247, 2010;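 active = B-score over 3 SD under the library average, no early fluorescence shift, positive overall ratio signal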
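Assay system: TRPC4beta/mu-opioid receptor HEK293 cell line; compound dosing: single concentration per test compound; detection: Fluo4 Ca2+ flux fluorescence; evaluation: per-well B score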
Kir21 block: inhibitors of mouse Kir2.1 inward-rectifier potassium channel | HEK293-Kir2.1, FluxOR thallium flux fluorescence; hits give low values | AID 1672, 2009 | Inward rectifier potassium channel 2 (Mus musculus), P35561 | B-score at 10 µM | actives 0.85% (n = 310,000);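 active = fluorescence ratio B-score at or below minus 3 SD of library scores, with starting-brightness B-score within 2 SD, cut at about -4.2 in these data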;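 also: channel flux triggered by added potassium and thallium sulfate stimulus; B-score of peak minus minimum fluorescence over baseline after thallium stimulus; more negative B-score means stronger Kir2.1 block with less thallium influx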
Target sequence (P35561 whole entry, looked up): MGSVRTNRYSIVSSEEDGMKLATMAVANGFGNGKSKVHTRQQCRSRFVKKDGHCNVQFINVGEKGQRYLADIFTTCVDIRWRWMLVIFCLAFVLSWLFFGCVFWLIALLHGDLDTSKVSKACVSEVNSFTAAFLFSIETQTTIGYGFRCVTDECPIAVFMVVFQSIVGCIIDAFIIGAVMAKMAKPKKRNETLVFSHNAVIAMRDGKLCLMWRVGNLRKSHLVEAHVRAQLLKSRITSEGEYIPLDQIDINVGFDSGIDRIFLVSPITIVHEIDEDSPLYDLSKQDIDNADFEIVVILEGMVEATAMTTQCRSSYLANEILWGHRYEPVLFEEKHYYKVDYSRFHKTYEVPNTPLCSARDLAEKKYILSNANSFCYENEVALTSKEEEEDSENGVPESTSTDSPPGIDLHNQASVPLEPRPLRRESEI
TRPC6 inhibitor: mouse TRPC6 channel inhibitors, primary screen, cell-based, HEK293, membrane potential dye; actives 1.1% (n = 310,000); ACh-evoked depolarization; hits give low values; B-score at 10 µM; Short transient receptor potential channel 6 (Mus musculus), Q61143;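 active = B-score under library mean minus 3 SD, initial fluorescence not abnormally high, positive integrated signal ratio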;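 also: B-score derived from integrated fluorescence ratio over the kinetic read; more negative B-score means stronger inhibition of depolarization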
* hit, by the source's call; i = inactive. This is a sample that favours compounds with a hit; in the whole collection about 2.9% have one here.

SMILES	TRPC4 potent	TRPC6 activator	TRPC4 act	TRPC4 inh	Kir21 block	TRPC6 inhibitor
O=C(C1CCN(S(=O)(=O)c2cccs2)CC1)N1CCCC(C(F)(F)F)C1 (configuration not stated)	i	i	i	i	1.2	i
CC1CC(C)CN(CCCNC(=O)c2nn(C)c3c2CS(=O)(=O)c2ccccc2-3)C1 (configuration not stated)	i	i	98*	i	-1.3	i
CCOP(=O)(c1ccccc1)c1nc(-c2ccccc2C)oc1N1CCCCC1 (configuration not stated)	11*	i	i	i	0.69	i
O=C(Nc1ncccc1O)c1ccc(Oc2ccccc2)cc1	i	i	i	i	-0.74	i
CCn1cc(C(=O)NCCCOC)c(=O)c2cc(S(=O)(=O)N(C)C)ccc21	i	i	i	i	-0.7	i
CCOCCCNC(=O)Cn1cnc2c(cnn2-c2ccc(C)c(C)c2)c1=O	i	i	i	i	0.68	i
Cc1ccc(-c2nnc(SCC(=O)NC3CCCC3)n2C)cc1	i	i	i	i	-0.01	i
CCN1CCN(S(=O)(=O)c2c(C)cc(C)cc2C)CC1	21*	i	i	i	2.2	i
C#CCn1cccc(C(=O)Nc2ccc(OC)cc2)c1=O	i	i	i	i	-0.43	i
CCCn1ncc(CN2CCC(Cc3cccc(F)c3)(C(=O)OCC)CC2)c1C	i	i	i	i	0	i
CCN(CC)CCNC(=O)c1ccc(Cl)c(S(=O)(=O)Nc2ccc(Cl)cc2)c1	i	i	i	i	0.05	i
CCOc1ccc(S(=O)(=O)c2c[nH]c3ccccc3c2=O)cc1	i	i	i	i	-0.26	i
CC(Nc1nc(N2CCNCC2)nc2ccccc12)c1ccccc1 (configuration not stated)	i	i	103*	i	0.02	i
Cc1cc(-c2csc3ncnc(N4CCN(C)CC4)c23)cc(C)c1C	i	i	i	-7*	-1.2	i
CNC(=O)c1[nH]cnc1C(=O)Nc1cccc(OC)c1	i	i	i	i	-4.5*	i
CC(NC(=O)c1ccc(CS(C)(=O)=O)cc1)C1CC2CCC1C2 (configuration not stated)	i	i	i	i	0.91	i
CCCCn1c(N)c(N(CCC(C)C)C(=O)CCN2C(=O)C3CC=CCC3C2=O)c(=O)[nH]c1=O (configuration not stated)	i	i	i	i	1.5	i
CCN(CC)S(=O)(=O)c1ccc(Cl)c(OC)c1	i	i	i	i	0.64	i
Cc1ccc(C2=NN(S(=O)(=O)c3ccccc3)C(c3ccccc3O)C2)cc1 (configuration not stated)	13*	i	i	i	0	i
CC(C)Cc1nnc(NC(=O)c2ccc3c(c2)NC(=O)C(C)S3)s1 (configuration not stated)	i	i	i	i	0.09	i
Cc1ccc(NC(=S)NC(=O)c2sc3ccccc3c2Cl)c(C(=O)O)c1	i	i	i	-6*	2.2	i
COc1ccc(CCNC(=O)Cn2cccc2C(=O)c2ccccc2C)cc1OC	i	i	i	i	-5*	i
CC(C)Cc1ccc(C(C)C(=O)Nc2cccnc2)cc1 (configuration not stated)	i	i	45*	i	2.9	i
CCNS(=O)(=O)c1ccc(NC(=O)Nc2ccc3c(c2)OCO3)cc1	i	i	61*	i	-0.9	i
CCc1sc(C(C2C(=O)CC(C)(C)CC2=O)C2C(=O)CC(C)(C)CC2=O)cc1[N+](=O)[O-]	i	i	95*	i	-0.83	i
CN(CCO)c1cc(NCCCN2CCC(Cc3ccccc3)CC2)c2nonc2c1[N+](=O)[O-]	i	i	i	i	-1.2	i

High-throughput results (PubChem)
